According to ChEMBL document CHEMBL1123415, “Benzo[a]carbazole derivatives. Synthesis, estrogen receptor binding affinities, and mammary tumor inhibiting activity” (1986):
“And” between values parts separate entries of the source, which are not always exact repeats. Equal values may be shown once.

Legend:
[1] = target: Estrogen receptor (Bos taurus) (UniProt Q9XSB5+P49884); test: Evaluated for relative binding affinity (RBA) for calf uterine estrogen receptor; format: protein assay
How it was run: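 Calf uterine cytosol (105000g supernatant; final protein 3 mg/mL) in Tris-EDTA-azide buffer pH 7.5. Incubated with 5 nM [³H]estradiol and competitor (10⁻⁹–10⁻⁴ M) for 18 h at 4 °C. Free ligand removed with dextran-coated charcoal, bound counted by scintillation. Nonspecific binding measured with 5 μM estradiol. RBA = estradiol/competitor molar ratio at 50% displacement ×100.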

[2] = target: T1, Estrogen receptor (Mus musculus) (UniProt O08537+P19785); test: Uterotrophic activity in mice as uterus dry weight (mg)/body weight (g) *100 at 25 ug; format: functional, tissue-based
How it was run: (§1)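 Immature 19-day-old female NMRI mice, 10 per group. Compound in olive oil injected sc on 3 consecutive days, dose per animal; vehicle-only controls, estrone as reference. Killed 24 h after last injection. Uteri fixed in Bouin solution, dried at 100 °C for 24 h. Value = uterine dry weight (mg)/body weight (g) ×100, mean of 10 animals ± SD.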

[3] = target: T1, Estrogen receptor (Mus musculus); test: Uterotrophic activity in mice as uterus dry weight (mg)/body weight (g) *100 at 5 ug; format: functional, tissue-based; how it was run: as §1
[4] = target: T1, Estrogen receptor (Mus musculus); test: Uterotrophic activity in mice as uterus dry weight (mg)/body weight (g) *100 at 0.2 ug; format: functional, tissue-based; how it was run: as §1
[5] = target: T1, Estrogen receptor (Mus musculus); test: Uterotrophic activity in mice as uterus dry weight (mg)/body weight (g) *100 at 1 ug; format: functional, tissue-based; how it was run: as §1
[6] = target: T1, Estrogen receptor (Mus musculus); test: Uterotrophic activity in mice as uterus dry weight (mg)/body weight (g) *100 at 125 ug; format: functional, tissue-based; how it was run: as §1
Rattus norvegicus [7] = organism: Rattus norvegicus; test: Partial remission of DMBA-induced mammary tumors in rats at 3 mg dose; format: functional
How it was run: (§2)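 Female Sprague–Dawley rats given a single 20 mg DMBA dose by gavage in 1 mL olive oil at 50 days old. Randomized once tumor area per animal exceeded 140 mm². Compound given sc in olive oil (1 mL/kg), dose per kg, once daily Monday–Thursday, double dose Friday. Tumor area from caliper measurement of two perpendicular axes, twice weekly. Significance by Wilcoxon–Mann–Whitney U test.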

Rattus norvegicus [8] = organism: Rattus norvegicus; test: (§3) Change in DMBA-induced mammary tumor area in rats after 28 day therapy at 3 mg dose (experiment-1); format: functional; how it was run: as §2
MCF7 [9] = test: Percentage [3H]thymidine incorporation treated/control in hormone sensitive MCF-7 cell proliferation assay at 10e-5 M or 10e-6 M; format: functional, Homo sapiens
How it was run: (§4)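 MCF-7 cells kept two weeks in medium with 5% charcoal-treated calf serum, 37 °C, 5% CO₂. About 2×10⁴ cells per well; compound added next day in 0.1% ethanol, ethanol-only controls, medium changed on day 4. Cells counted on day 7 by Coulter counter; [³H]thymidine 1 μCi/well for 2 h. Mean of six dishes.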

MCF7 [10] = test: Reduction of cell number of hormone sensitive MCF-7 human breast cancer cells at 10e-5 M
MCF7 [11] = test: Inhibition of [3H]thymidine incorporation into hormone sensitive MCF-7 human breast cancer cells at 10e-5 M; format: functional; how it was run: as §4
Rattus norvegicus [12] = organism: Rattus norvegicus; test: Percentage progressive DMBA-induced mammary tumors in rats at 3 mg dose (experiment-1); format: functional; how it was run: as §2
MCF7 [13] = test: Percentage cell number change as treated/control in hormone sensitive MCF-7 cell proliferation assay at 10e-6 M or 10e-5 M; format: functional, Homo sapiens; how it was run: as §4
Rattus norvegicus [14] = organism: Rattus norvegicus; test: as §3; format: functional; how it was run: as §2; remark: listed apart in the source
Rattus norvegicus [15] = organism: Rattus norvegicus; test: Percentage static unchanged DMBA-induced mammary tumors in rats at 3 mg dose (experiment-1); format: functional; how it was run: as §2
MCF7 [16] = test: Inhibition of [3H]thymidine incorporation into hormone sensitive MCF-7 human breast cancer cells at 10e-6 M; format: functional; how it was run: as §4
MCF7 [17] = test: Reduction of cell number of hormone sensitive MCF-7 human breast cancer cells at 10e-6 M
Rattus norvegicus [18] = organism: Rattus norvegicus; test: Complete remission of DMBA-induced mammary tumors in rats at 3 mg dose; format: functional; how it was run: as §2
Rattus norvegicus [19] = organism: Rattus norvegicus; test: Initial tumor number in DMBA-induced tumor bearing rats at 3 mg dose (experiment-1); format: functional; how it was run: as §2
Rattus norvegicus [20] = organism: Rattus norvegicus; test: Final tumor number in DMBA-induced tumor bearing rats at 3 mg dose (experiment-1); format: functional; how it was run: as §2
Rattus norvegicus [21] = organism: Rattus norvegicus; test: Partial remission of DMBA-induced mammary tumors in rats at 1 mg dose; format: functional; how it was run: as §2
Rattus norvegicus [22] = organism: Rattus norvegicus; test: Final tumor number in DMBA-induced tumor bearing rats at 4 mg dose (experiment-2); format: functional; how it was run: as §2
Rattus norvegicus [23] = organism: Rattus norvegicus; test: Percentage progressive DMBA-induced mammary tumors in rats at 1 mg dose (experiment-1); format: functional; how it was run: as §2
Rattus norvegicus [24] = organism: Rattus norvegicus; test: Change in DMBA-induced tumor area in rats after 28 day therapy at 1 mg dose (experiment-1); format: functional; how it was run: as §2
Rattus norvegicus [25] = organism: Rattus norvegicus; test: Initial tumor number in DMBA-induced tumor bearing rats at 4 mg dose (experiment-2); format: functional; how it was run: as §2
Rattus norvegicus [26] = organism: Rattus norvegicus; test: Percentage progressive DMBA-induced mammary tumors in rats at 4 mg dose (experiment-1); format: functional; how it was run: as §2
Rattus norvegicus [27] = organism: Rattus norvegicus; test: Percentage static unchanged DMBA-induced mammary tumors in rats at 4 mg dose (experiment-1); format: functional; how it was run: as §2
Rattus norvegicus [28] = organism: Rattus norvegicus; test: Percentage static unchanged DMBA-induced mammary tumors in rats at 1 mg dose (experiment-1); format: functional; how it was run: as §2
Rattus norvegicus [29] = organism: Rattus norvegicus; test: Partial remission of DMBA-induced mammary tumors in rats at 4 mg dose; format: functional; how it was run: as §2
Rattus norvegicus [30] = organism: Rattus norvegicus; test: Initial tumor number in DMBA-induced tumor bearing rats at 1 mg dose (experiment-1); format: functional; how it was run: as §2
Rattus norvegicus [31] = organism: Rattus norvegicus; test: (§5) Change in DMBA-induced mammary tumor area in rats after 28 day therapy at 4 mg dose (experiment-2); format: functional; how it was run: as §2
Rattus norvegicus [32] = organism: Rattus norvegicus; test: Final tumor number in DMBA-induced tumor bearing rats at 1 mg dose (experiment-1); format: functional; how it was run: as §2
Rattus norvegicus [33] = organism: Rattus norvegicus; test: Complete remission of DMBA-induced mammary tumors in rats at 1 mg dose; format: functional; how it was run: as §2
Rattus norvegicus [34] = organism: Rattus norvegicus; test: Complete remission of DMBA-induced mammary tumors in rats at 4 mg dose; format: functional; how it was run: as §2
Rattus norvegicus [35] = organism: Rattus norvegicus; test: as §5; format: functional; how it was run: as §2; remark: listed apart in the source
Rattus norvegicus [36] = organism: Rattus norvegicus; test: Final tumor number in DMBA-induced tumor bearing rats at 4 mg dose (experiment-1); format: functional; how it was run: as §2
Rattus norvegicus [37] = organism: Rattus norvegicus; test: Change in DMBA-induced mammary tumor area in rats after 28 day therapy at 1 mg dose (experiment-1); format: functional; how it was run: as §2
Rattus norvegicus [38] = organism: Rattus norvegicus; test: Change in DMBA-induced mammary tumor area in rats after 28 day therapy at 4 mg dose (experiment-1); format: functional; how it was run: as §2
Rattus norvegicus [39] = organism: Rattus norvegicus; test: Initial tumor number in DMBA-induced tumor bearing rats at 4 mg dose (experiment-1); format: functional; how it was run: as §2
[40] = target: T1, Estrogen receptor (Mus musculus); settings: Uterus
[41] = target: T1, Estrogen receptor (Mus musculus); settings: Uterus; remark: listed apart in the source
[42] = target: T1, Estrogen receptor (Mus musculus); settings: Uterus; remark: listed apart in the source
[43] = target: T1, Estrogen receptor (Mus musculus); settings: Uterus; remark: listed apart in the source

T1 sequence (O08537 whole entry, looked up): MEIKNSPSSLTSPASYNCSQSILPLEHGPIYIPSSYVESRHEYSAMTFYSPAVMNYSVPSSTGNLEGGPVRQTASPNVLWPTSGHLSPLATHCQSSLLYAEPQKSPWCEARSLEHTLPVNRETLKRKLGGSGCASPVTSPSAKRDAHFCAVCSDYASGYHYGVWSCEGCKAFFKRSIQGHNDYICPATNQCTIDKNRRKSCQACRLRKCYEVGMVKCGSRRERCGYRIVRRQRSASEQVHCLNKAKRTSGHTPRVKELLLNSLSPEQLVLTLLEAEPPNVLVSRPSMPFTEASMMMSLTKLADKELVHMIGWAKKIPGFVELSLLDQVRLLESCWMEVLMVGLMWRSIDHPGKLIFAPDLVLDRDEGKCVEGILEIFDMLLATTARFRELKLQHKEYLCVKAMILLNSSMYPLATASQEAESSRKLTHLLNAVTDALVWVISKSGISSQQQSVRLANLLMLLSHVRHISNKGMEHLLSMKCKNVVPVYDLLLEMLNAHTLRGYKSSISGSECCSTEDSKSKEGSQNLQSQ
T1 sequence (P19785 whole entry, looked up): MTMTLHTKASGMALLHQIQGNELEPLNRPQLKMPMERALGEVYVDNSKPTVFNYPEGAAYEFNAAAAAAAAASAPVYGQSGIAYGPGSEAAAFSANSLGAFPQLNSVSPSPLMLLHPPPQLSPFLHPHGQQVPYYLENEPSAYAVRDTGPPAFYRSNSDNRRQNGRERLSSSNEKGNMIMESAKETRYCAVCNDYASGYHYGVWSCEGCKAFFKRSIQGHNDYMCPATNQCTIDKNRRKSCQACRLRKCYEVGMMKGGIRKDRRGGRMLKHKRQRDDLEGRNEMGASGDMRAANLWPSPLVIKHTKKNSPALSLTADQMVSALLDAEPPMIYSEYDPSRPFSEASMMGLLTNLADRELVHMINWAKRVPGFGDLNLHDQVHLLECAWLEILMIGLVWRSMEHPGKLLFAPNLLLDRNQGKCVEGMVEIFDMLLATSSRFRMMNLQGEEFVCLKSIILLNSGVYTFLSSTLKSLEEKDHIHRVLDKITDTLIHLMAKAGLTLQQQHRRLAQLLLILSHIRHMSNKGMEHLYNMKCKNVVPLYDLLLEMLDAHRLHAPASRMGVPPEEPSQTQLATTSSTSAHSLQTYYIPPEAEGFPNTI

CCn1c2c(c3ccc(O)cc31)CCc1c(O)cccc1-2
relative binding affinity (RBA) [1]: 1.3

CCn1c2c(c3ccccc31)CCc1cc(O)ccc1-2
relative binding affinity (RBA) [1]: 1.8

CCn1c2cc(O)ccc2c2ccc3ccccc3c21
relative binding affinity (RBA) [1]: 0.01

CCn1c2ccccc2c2ccc3cc(O)ccc3c21
relative binding affinity (RBA) [1]: 0.33

CCCn1c2c(c3ccc(O)cc31)CCc1cc(O)ccc1-2
relative binding affinity (RBA) [1]: 38

CCn1c2c(c3cc(O)ccc31)CCc1ccc(O)cc1-2
relative binding affinity (RBA) [1]: 0.7

CCn1c2c(c3ccc(OC(C)=O)cc31)CCc1cc(OC(C)=O)ccc1-2
Activity [2]: 43.9
Activity [3]: 45.8
Activity [4]: 20.3
Activity [5]: 29.3

CCn1c2cc(OC(C)=O)ccc2c2ccc3cc(OC(C)=O)ccc3c21
Effect [2]: 38.7
Effect [3]: 38.5
Effect [6]: 46
Effect [4]: 21.6
Effect [5]: 28.5

CC/C(=C(\c1ccccc1)c1ccc(OCCN(C)C)cc1)c1ccccc1 [TAMOXIFEN]
Effect (Rattus norvegicus [7]): 7%
Change in tumor area (Rattus norvegicus [8]): 136%
T/C (MCF7 [9]): 0% and 6%
cell number (MCF7 [10]): 2000
Activity (MCF7 [11]): 80
Effect (Rattus norvegicus [12]): 44%
T/C (MCF7 [13]): 2% and 12%
Change in tumor area (Rattus norvegicus [14]): -57%
Effect (Rattus norvegicus [15]): 27%
Activity (MCF7 [16]): 1850
cell number (MCF7 [17]): 4800
Effect (Rattus norvegicus [18]): 22%
No. of tumors (Rattus norvegicus [19]): 31
No. of new tumors (Rattus norvegicus [20]): 24

CCn1c2c(c3cc(O)ccc31)CCc1c(O)cccc1-2
relative binding affinity (RBA) [1]: 1.9

CCn1c2c(c3cc(O)ccc31)CCc1cc(O)ccc1-2
cell number (MCF7 [10]): 4600
Activity (MCF7 [11]): 760
Activity (MCF7 [16]): 25840
cell number (MCF7 [17]): 28200
relative binding affinity (RBA) [1]: 13

CCCCn1c2c(c3ccc(O)cc31)CCc1cc(O)ccc1-2
relative binding affinity (RBA) [1]: 9.5

CCCCn1c2cc(O)ccc2c2ccc3cc(O)ccc3c21
relative binding affinity (RBA) [1]: 2.3

Cn1c2cc(O)ccc2c2ccc3cc(O)ccc3c21
relative binding affinity (RBA) [1]: 9.5

CCn1c2ccc(O)cc2c2ccc3ccccc3c21
relative binding affinity (RBA) [1]: < 0.01

CCn1c2cc(O)ccc2c2ccc3ccc(O)cc3c21
relative binding affinity (RBA) [1]: 3.6

CCn1c2ccc(OC(C)=O)cc2c2ccc3cc(OC(C)=O)ccc3c21
Effect (Rattus norvegicus [21]): 8%
Effect [2]: 15.1
Effect [3]: 14.4
No. of new tumors (Rattus norvegicus [22]): 45
Effect (Rattus norvegicus [23]): 70%
Median (Rattus norvegicus [24]): 493%
Range (Rattus norvegicus [24]): -29%
Effect [6]: 18.1
No. of tumors (Rattus norvegicus [25]): 23
Effect (Rattus norvegicus [26]): 59%
Effect (Rattus norvegicus [27]): 25%
Effect (Rattus norvegicus [28]): 19%
Effect [4]: 12
Effect (Rattus norvegicus [29]): 10%
No. of tumors (Rattus norvegicus [30]): 22
Change of tumor area (Rattus norvegicus [31]): 111%
No. of new tumors (Rattus norvegicus [32]): 41
Effect (Rattus norvegicus [33]): 3%
Effect (Rattus norvegicus [34]): 6%
Effect [5]: 13.7
Change of tumor area (Rattus norvegicus [35]): 561%

CCn1c2ccc(O)cc2c2ccc3cc(O)ccc3c21
cell number (MCF7 [10]): 5200
Activity (MCF7 [11]): 1040
Activity (MCF7 [16]): 26460
cell number (MCF7 [17]): 24100
relative binding affinity (RBA) [1]: 6.5

CCn1c2c(c3cc(OC(C)=O)ccc31)CCc1cc(OC(C)=O)ccc1-2
No. of new tumors (Rattus norvegicus [36]): 24
Effect (Rattus norvegicus [21]): 7%
Effect [2]: 23.6
Effect [3]: 18.4
Effect (Rattus norvegicus [23]): 49%
Change in tumor area (Rattus norvegicus [37]): 179%
Effect [6]: 25.4
Effect (Rattus norvegicus [26]): 61%
Effect (Rattus norvegicus [27]): 23%
Effect (Rattus norvegicus [28]): 35%
Change in tumor area (Rattus norvegicus [38]): 230%
No. of tumors (Rattus norvegicus [39]): 24
Effect [4]: 15.3
Effect (Rattus norvegicus [29]): 6%
No. of tumors (Rattus norvegicus [30]): 22
No. of new tumors (Rattus norvegicus [32]): 21
Effect (Rattus norvegicus [33]): 9%
Effect (Rattus norvegicus [34]): 10%
Effect [5]: 19.6

CCn1c2cc(O)ccc2c2ccc3cc(O)ccc3c21
relative binding affinity (RBA) [1]: 20

Cn1c2c(c3ccc(O)cc31)CCc1cc(O)ccc1-2
relative binding affinity (RBA) [1]: 9.6

CCn1c2c(c3ccc(O)cc31)CCc1ccc(O)cc1-2
relative binding affinity (RBA) [1]: 9.7

CCCn1c2cc(O)ccc2c2ccc3cc(O)ccc3c21
relative binding affinity (RBA) [1]: 13

CCn1c2ccc(O)cc2c2ccc3ccc(O)cc3c21
relative binding affinity (RBA) [1]: 0.08

CCn1c2c(c3ccc(O)cc31)CCc1ccccc1-2
relative binding affinity (RBA) [1]: 0.8

CCn1c2cc(O)ccc2c2ccc3c(O)cccc3c21
relative binding affinity (RBA) [1]: 0.65

CCn1c2c(c3ccc(O)cc31)CCc1cc(O)ccc1-2
relative binding affinity (RBA) [1]: 30

C[C@]12CC[C@@H]3c4ccc(O)cc4CC[C@H]3[C@@H]1CCC2=O
Effect [40]: 48.6
Effect [41]: 46.9
Effect [42]: 46.9
Effect [43]: 42.5

CCn1c2ccc(O)cc2c2ccc3c(O)cccc3c21
relative binding affinity (RBA) [1]: 0.1

CCn1c2c(c3cc(O)ccc31)CCc1ccccc1-2
relative binding affinity (RBA) [1]: 0.06
